Results on 14 compounds are retold here after ChEMBL document CHEMBL3612034, “Synthesis of bicoumarin thiophosphate derivatives as steroid sulfatase inhibitors” (Eur J Med Chem, 2015).

The target of test [1] is T1, Steryl-sulfatase (Homo sapiens, UniProt P08842).
T1 sequence (P08842 whole entry): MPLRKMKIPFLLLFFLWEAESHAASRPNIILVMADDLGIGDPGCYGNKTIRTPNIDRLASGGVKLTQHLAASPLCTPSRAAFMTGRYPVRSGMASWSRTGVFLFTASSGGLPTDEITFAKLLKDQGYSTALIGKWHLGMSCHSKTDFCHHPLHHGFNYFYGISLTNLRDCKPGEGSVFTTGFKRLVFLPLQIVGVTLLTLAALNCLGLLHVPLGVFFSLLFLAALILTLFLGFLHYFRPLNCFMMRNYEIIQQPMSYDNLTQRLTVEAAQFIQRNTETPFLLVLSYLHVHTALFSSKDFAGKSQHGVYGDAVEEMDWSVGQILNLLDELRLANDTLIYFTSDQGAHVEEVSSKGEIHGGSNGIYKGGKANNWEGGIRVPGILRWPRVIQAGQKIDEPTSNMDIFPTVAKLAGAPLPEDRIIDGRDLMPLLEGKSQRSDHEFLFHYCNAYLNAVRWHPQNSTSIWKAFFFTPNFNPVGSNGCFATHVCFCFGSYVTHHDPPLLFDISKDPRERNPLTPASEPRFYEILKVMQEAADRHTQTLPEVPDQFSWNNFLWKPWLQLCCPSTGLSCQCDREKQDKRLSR
The test can be described thus: Inhibition of human placenta STS using NPS as substrate after 15 mins by microplate reader analysis. In outline:
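Enzyme: STS extracted from human placenta and purified by multi-step chromatography. Each reaction held 20 mM Tris-HCl pH 7.4, 3 mM p-nitrophenyl sulfate (NPS), 5 U enzyme and graded inhibitor concentrations, and ran 15 min at 37 °C. Stopped with 1 M NaOH; released p-nitrophenol read at 405 nm. IC50 fitted from triplicate measurements.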

Test [2] concerns the target T1, Steryl-sulfatase. The test can be described thus: Inhibition of recombinant human STS transfected in CHO cells using MUS as substrate after 30 mins by fluorescence assay. The test is classed as cell-based.
For test [3], the target named is T2, Steryl-sulfatase (Homo sapiens) (UniProt P08842).
T2 sequence (whole entry): T1 sequence (P08842 whole entry)
The test can be described thus: Irreversible inhibition of human placenta STS at 100 uM preincubated for 30 mins in standard condition followed by exchange of reaction environment. In outline: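 Purified human placental STS was run under standard assay conditions (Tris-HCl pH 7.4, NPS substrate, 37 °C) with inhibitor present. Restored enzyme activity was then measured the same way, by p-nitrophenol absorbance at 405 nm after an NaOH stop. Basal and restored activities were compared to tell reversible from irreversible inhibition.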

For test [4], the target named is T1, Steryl-sulfatase. The test can be described thus: Inhibition of human placenta STS. In outline: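 Human placental STS purified to homogeneity by multi-step chromatography. Each reaction used 5 U enzyme, 20 mM Tris-HCl pH 7.4, 3 mM p-nitrophenyl sulfate (NPS) and a range of inhibitor concentrations, for 15 min at 37 °C. NaOH stopped the reaction, and released p-nitrophenol was read at 405 nm. IC50 came from the dose-response curve, run in triplicate.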

For test [5], the target named is T2, Steryl-sulfatase (Homo sapiens). The test can be described thus: Reversible inhibition of human placenta STS at 100 uM preincubated for 30 mins in standard condition followed by exchange of reaction environment. In outline: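 Reversibility test: the standard placental STS/NPS assay (Tris-HCl pH 7.4, 37 °C) was run with compound at a single fixed concentration. Enzyme activity was then measured again after restoration by the same p-nitrophenol absorbance read-out at 405 nm. Basal and restored activities were compared.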

Calls of active or inactive are those of the source. No cut-off for these calls is given here.

In the case of `O=c1oc2cc(OP(O)(=S)Oc3ccc4c5c(c(=O)oc4c3)CCC5)ccc2c2c1CCC2`, the IC50 (usually the point on the concentration scale where inhibition reaches its midpoint) on Steryl-sulfatase [1] turned out to be 26.9 µM.
As for `CC(C)N(C(=O)C1=CC[C@H]2[C@@H]3CCc4cc(OS(N)(=O)=O)ccc4[C@H]3CC[C@]12C)C(C)C`, the IC50 on Steryl-sulfatase [2] turned out to be 0.004 µM.
`COP(=S)(Oc1ccc2c3c(c(=O)oc2c1)CCCC3)Oc1ccc2c3c(c(=O)oc2c1)CCCC3` displayed an IC50 against Steryl-sulfatase [1] of 14.8 µM.
The same measure, in the same setting: then `NP(=S)(Oc1ccc2c3c(c(=O)oc2c1)CCCCC3)Oc1ccc2c3c(c(=O)oc2c1)CCCCC3`, with 88.8 µM.
Consider `O=c1oc2cc(OP(=S)(Cl)Oc3ccc4c5c(c(=O)oc4c3)CCCC5)ccc2c2c1CCCC2`, for which the inhibition entry in test [3] was “Active”. Also, the half-maximal inhibitory concentration (IC50) at Steryl-sulfatase [1] was found to be 7.76 µM.
The compound `COP(=S)(Oc1ccc2c3c(c(=O)oc2c1)CCC3)Oc1ccc2c3c(c(=O)oc2c1)CCC3` came in with an IC50 on Steryl-sulfatase [1] of 75 µM.
`NP(=S)(Oc1ccc2c3c(c(=O)oc2c1)CCCC3)Oc1ccc2c3c(c(=O)oc2c1)CCCC3` showed an IC50 at Steryl-sulfatase [1] of 110 µM.
As for `O=c1oc2cc(OP(O)(=S)Oc3ccc4c5c(c(=O)oc4c3)CCCCC5)ccc2c2c1CCCCC2`, at Steryl-sulfatase [1], the IC50 was found to be 5.51 µM.
Compound `NS(=O)(=O)Oc1ccc2c(c1)OC(O)C1=C2CCCCC1` (configuration not stated) showed an IC50 against Steryl-sulfatase [4] of 0.008 µM.
Compound `O=c1oc2cc(OP(=S)(Cl)Oc3ccc4c5c(c(=O)oc4c3)CCC5)ccc2c2c1CCC2` displayed an IC50 against Steryl-sulfatase [1] of 33.8 µM.
As for `O=c1oc2cc(OP(=S)(Cl)Oc3ccc4c5c(c(=O)oc4c3)CCCCC5)ccc2c2c1CCCCC2`, the concentration for half-maximal inhibition (IC50) at Steryl-sulfatase [1] was found to be 7.04 µM.
The same measure, in the same setting: then `NP(=S)(Oc1ccc2c3c(c(=O)oc2c1)CCC3)Oc1ccc2c3c(c(=O)oc2c1)CCC3`, with 74.3 µM.
As to `O=c1oc2cc(OP(O)(=S)Oc3ccc4c5c(c(=O)oc4c3)CCCC5)ccc2c2c1CCCC2`, the inhibition entry in test [5] is “Active”. On Steryl-sulfatase [1], this compound returned an IC50 of 0.86 µM.
For the compound `COP(=S)(Oc1ccc2c3c(c(=O)oc2c1)CCCCC3)Oc1ccc2c3c(c(=O)oc2c1)CCCCC3`, the inhibition result in test [3] is “Active”. Besides, at Steryl-sulfatase [1], the IC50 was 6.77 µM.
